According to ChEMBL document CHEMBL4428047 (J Med Chem, 2016):
Values after ≈ are worked out from the molar mass of the structure shown.

Key:
[1] = Clearance in human liver microsomes assessed as drug turnover level at 1 uM incubated for 30 mins in presence of NADPH; assay type: ADME, Microsome; details: read-out: CLH
Method in brief: (§1)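 Parent compound at 1 µM incubated with liver microsomes (0.25 mg/mL) in 66.7 mM potassium phosphate with 1 mM NADPH, 37 °C, 30 min; % turnover measured by LC/MS.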

[2] = Clearance in rat liver microsomes assessed as drug turnover level at 1 uM incubated for 30 mins in presence of NADPH; assay type: ADME, Microsome; details: read-out: CLH; method in brief: as §1
[3] = Aqueous equilibrium solubility at room temperature after 72 hrs at pH 7.4 by HPLC; assay type: physicochemical; details: buffer
[4] = Oral bioavailability in Sprague-Dawley rat at 2 mg/kg by LC-MS method; assay type: ADME, organism-based; details: in vivo
[5] = Clearance in Sprague-Dawley rat at 0.5 mg/kg, iv by LC-MS method; assay type: ADME, organism-based; details: in vivo
Method in brief: (§2)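 Male Sprague-Dawley rats, two animals per study, dosed IV at 0.5 mg/kg as a solution in 100% DMSO. Unbound clearance calculated as total clearance divided by rat plasma fraction unbound (CLu = CL/fu).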

[6] = Unbound clearance in Sprague-Dawley rat at 0.5 mg/kg, iv by LC-MS method; assay type: ADME, organism-based; details: in vivo; method in brief: as §2
[7] = Apparent permeability in LLC-PK1 cells by LC-MS method; assay type: ADME, cell-based, Sus scrofa; details: pig
Method in brief: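 Passive permeability across LLCPK1 monolayers; apparent permeability (Papp) obtained by mass balance with LC/MS quantitation.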

| SMILES | microsomal CLint at 1 µM [1] [µL/min/mg] | microsomal CLint at 1 µM [2] [µL/min/mg] | solubility thermodynamic at 72 h [3] [µg/mL] | bioavailability [4] [%] | clearance [5] [mL/min/kg] | CL free [6] [mL/min/kg] | Papp [7] [×10⁻⁶ cm/s] |
| --- | --- | --- | --- | --- | --- | --- | --- |
| C[C@H](Nc1ncnc(N)c1C#N)c1nc2ccc(F)cc2c(-c2ccccn2)c1-c1ccccn1 | 47 | 16 |  |  |  |  |  |
| CNCCNC(=O)c1c(-c2ccccc2)c([C@H](C)Nc2ncnc(N)c2C#N)nc2ccc(F)cc12 | < 14 | < 14 |  |  |  |  |  |
| CNC(=O)c1c(-c2ccccn2)c([C@H](C)Nc2ncnc(N)c2C#N)nc2cccc(F)c12 | < 14 | < 14 | 200 (≈ 452 µM) | 29 | 11.7 | 67 | 8 |
| CC(C)NC(=O)c1c(-c2ccccc2)c([C@H](C)Nc2ncnc(N)c2C#N)nc2ccc(F)cc12 | 51 | < 14 |  |  |  |  |  |
| CCNC(=O)c1c(-c2ccccc2)c([C@H](C)Nc2ncnc(N)c2C#N)nc2ccc(F)cc12 | 22 | < 14 |  |  |  |  |  |
| CNC(=O)c1c(-c2ccccn2)c([C@H](C)Nc2ncnc(N)c2C#N)nc2ccc(F)cc12 | < 14 | < 14 | 200 (≈ 452 µM) | 70 | 8.33 | 38.3 | 14.6 |
| CNCCNC(=O)c1c(-c2ccccn2)c([C@H](C)Nc2ncnc(N)c2C#N)nc2ccc(F)cc12 | 33 | < 14 |  |  | 16.7 | 468 |  |
| C[C@H](Nc1ncnc(N)c1C#N)c1nc2ccc(F)cc2c(C(=O)N(C)C)c1-c1ccccc1 | 198 | 426 |  |  |  |  |  |
| CCNC(=O)c1c(-c2ccccn2)c([C@H](C)Nc2ncnc(N)c2C#N)nc2ccc(F)cc12 | < 14 | < 14 |  |  | 3.33 | 102 |  |
| CC(Nc1ncnc(N)c1C#N)c1nc2ccc(F)cc2c(C(=O)N2CCNCC2)c1-c1ccccn1 (racemic) | 24 | 17 |  |  |  |  |  |
| CC(Nc1ncnc(N)c1C#N)c1nc2ccc(F)cc2c(C(=O)N2CC(O)C2)c1-c1ccccn1 (racemic) | < 14 | < 14 |  |  |  |  |  |
| C[C@H](Nc1ncnc2[nH]cnc12)c1cc2ccc(F)cc2nc1-c1ccccn1 [AMG-319] | < 14 | < 14 | > 200 | 54 | 5 | 45 | 30 |

Next, values leading:

| microsomal CLint at 1 µM [1] [µL/min/mg] | microsomal CLint at 1 µM [2] [µL/min/mg] | solubility thermodynamic at 72 h [3] [µg/mL] | bioavailability [4] [%] | clearance [5] [mL/min/kg] | CL free [6] [mL/min/kg] | Papp [7] [×10⁻⁶ cm/s] | SMILES |
| --- | --- | --- | --- | --- | --- | --- | --- |
| 62 | 78 |  |  |  |  |  | C[C@H](Nc1ncnc(N)c1C#N)c1nc2ccc(F)cc2c(C(=O)N2CCS(=O)(=O)CC2)c1-c1ccccc1 |
| 82 | 50 |  |  | 15 | 1000 |  | C[C@H](Nc1ncnc(N)c1C#N)c1nc2ccc(F)cc2c(C(=O)N2CCNCC2)c1-c1ccccc1 |
| < 14 | 15 |  |  | 8.33 | 75 |  | CNC(=O)c1c(-c2ccccc2)c([C@H](C)Nc2ncnc(N)c2C#N)nc2ccc(F)cc12 |
| 40 | 49 |  |  |  |  |  | C[C@H](Nc1ncnc(N)c1C#N)c1nc2ccc(F)cc2c(C(=O)N2CC(O)C2)c1-c1ccccc1 |
| < 14 | < 14 |  |  | 10 |  |  | C[C@H](Nc1ncnc(N)c1C#N)c1nc2ccc(F)cc2c(C(N)=O)c1-c1ccccc1 |
